From ChEMBL document CHEMBL4346672, “Antimicrobial and KPC/AmpC inhibitory activity of functionalized benzosiloxaboroles” (Eur J Med Chem, 2019)
≈ marks a conversion by molar mass, not a printed value. Calls of active or inactive are those of the source. The rule behind the calls is not given here.

Experiments:
Staphylococcus aureus [1] = assay: Antibacterial activity against Staphylococcus aureus ATCC 6538P assessed as diameter of zone inhibition measured after 18 hrs by CLSI disc diffusion method; type: functional
Outline: (§1)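 Disc diffusion on Mueller-Hinton II agar. Compounds dissolved in DMSO. Strains stored at -80 °C and subcultured twice on tryptic soy agar before testing. Inhibition zones read after 35 °C, 18 h.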

[2] = system: Bordetella bronchiseptica; assay: Antibacterial activity against Bordetella bronchiseptica ATCC 4617 measured after 18 hrs by CLSI broth dilution method; type: functional; conditions: ATCC 4617, 18 h
Outline: (§2)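 Broth MIC in Mueller-Hinton II broth following CLSI, compounds dissolved in DMSO. Strains subcultured twice on tryptic soy agar before testing. Growth read after 35 °C, 18 h.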

Pseudomonas aeruginosa = assay: Antibacterial activity against Pseudomonas aeruginosa ATCC 27853 measured after 18 hrs by CLSI broth dilution method; type: functional; conditions: ATCC 27853, 18 h; outline: as §2
[3] = system: Stenotrophomonas maltophilia; assay: Antibacterial activity against Stenotrophomonas maltophilia ATCC 13637 assessed as diameter of zone inhibition measured after 18 hrs by CLSI disc diffusion method; type: functional; outline: as §1
[4] = system: Stenotrophomonas maltophilia; assay: Antibacterial activity against Stenotrophomonas maltophilia ATCC 13637 assessed as fold reduction of MIC in presence of efflux pump inhibitor PAbetaN incubated for 18 hrs by broth microdilution method; type: functional
Outline: (§3)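 MICs determined with and without PAβN at 50 mg/L in Mueller-Hinton broth containing 1 mM MgSO₄. 2-fold serial dilutions per CLSI. Fold change taken from the paired MICs after 35 °C, 18 h.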

Acinetobacter baumannii = assay: Antibacterial activity against Acinetobacter baumannii ATCC 19606 measured after 18 hrs by CLSI broth dilution method; type: functional; conditions: ATCC 19606, 18 h; outline: as §2
Enterococcus faecium = assay: Antibacterial activity against Enterococcus faecium ATCC 6057 measured after 18 hrs by CLSI broth dilution method; type: functional; conditions: ATCC 6057, 18 h; outline: as §2
Serratia marcescens = assay: Antibacterial activity against Serratia marcescens ATCC 13880 measured after 18 hrs by CLSI broth dilution method; type: functional; conditions: ATCC 13880, 18 h; outline: as §2
Burkholderia cepacia = assay: Antibacterial activity against Burkholderia cepacia ATCC 25416 assessed as diameter of zone inhibition measured after 18 hrs by CLSI disc diffusion method; type: functional; outline: as §1
Pichia kudriavzevii [5] = assay: Antifungal activity against Candida krusei ATCC 6258 assessed as decrease in fungal cell growth at 0.78 to 12.5 mg/L incubated for 24 hrs by CLSI broth dilution method; type: functional; conditions: ATCC 6258, 24 h
Outline: (§4)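 Yeast broth dilution in RPMI 1640 with 2% glucose, compounds in DMSO. Yeasts pre-grown on Sabouraud dextrose agar. Growth read after 35 °C, 24 h.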

Escherichia coli = assay: Antibacterial activity against Escherichia coli ATCC 25922 assessed as fold reduction of MIC in presence of efflux pump inhibitor PAbetaN incubated for 18 hrs by CLSI broth microdilution method; type: functional; outline: as §3
Proteus mirabilis = assay: Antibacterial activity against Proteus mirabilis ATCC 12453 measured after 18 hrs by CLSI broth dilution method; type: functional; conditions: ATCC 12453, 18 h; outline: as §2
Pichia kudriavzevii [6] = assay: Antifungal activity against Candida krusei ATCC 6258 assessed as diameter of zone inhibition incubated for 24 hrs by CLSI disc diffusion method; type: functional
Outline: (§5)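 Yeast disc diffusion on Mueller-Hinton agar supplemented with 2% glucose and 0.5 mg/L methylene blue. Compounds in DMSO. Yeasts subcultured on Sabouraud dextrose agar before testing. Zones read after 35 °C, 24 h.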

Candida albicans = assay: Antifungal activity against Candida albicans ATCC 90028 assessed as diameter of zone inhibition incubated for 24 hrs by CLSI disc diffusion method; type: functional; outline: as §5
Candida parapsilosis = assay: Antifungal activity against Candida parapsilosis ATCC 22019 assessed as decrease in fungal cell growth at 0.78 to 12.5 mg/L incubated for 24 hrs by CLSI broth dilution method; type: functional; conditions: Lodderomyces parapsilosis, ATCC 22019, 24 h; outline: as §4
Klebsiella pneumoniae [7] = assay: Antibacterial activity against Klebsiella pneumoniae ATCC 13883 measured after 18 hrs by CLSI broth dilution method; type: functional; conditions: ATCC 13883, 18 h; outline: as §2
Klebsiella pneumoniae [8] = conditions: ATCC 13883
Enterococcus faecalis = assay: Antibacterial activity against Enterococcus faecalis ATCC 29212 assessed as diameter of zone inhibition measured after 18 hrs by CLSI disc diffusion method; type: functional; outline: as §1
Staphylococcus aureus [9] = assay: Bactericidal activity against Staphylococcus aureus ATCC 6538P measured after 18 hrs by CLSI broth dilution method; type: functional
Outline: (§6)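 Strains stored at -80 °C and subcultured twice on tryptic soy agar before testing. Compounds dissolved in DMSO. […] MBC then determined per CLSI recommendations.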

[10] = system: Staphylococcus epidermidis; assay: Bactericidal activity against Staphylococcus epidermidis ATCC 12228 measured after 18 hrs by CLSI broth dilution method; type: functional; conditions: ATCC 12228, 18 h; outline: as §6

Compound	diameter of the inhibition zone (DIZ) (Staphylococcus aureus [1])	MIC [2] [µg/mL]	MIC (Pseudomonas aeruginosa) [µg/mL]	diameter of the inhibition zone (DIZ) [3]	fold change (FC) [4]	MIC (Acinetobacter baumannii) [µg/mL]	MIC (Enterococcus faecium) [µg/mL]	MIC (Serratia marcescens) [µg/mL]	diameter of the inhibition zone (DIZ) (Burkholderia cepacia)	MIC (Pichia kudriavzevii [5]) [µg/mL]	fold change (FC) (Escherichia coli)	MIC (Proteus mirabilis) [µg/mL]	diameter of the inhibition zone (DIZ) (Pichia kudriavzevii [6])	diameter of the inhibition zone (DIZ) (Candida albicans)	MIC (Candida parapsilosis) [µg/mL]	MIC (Klebsiella pneumoniae [7]) [µg/mL]	DIZ (Klebsiella pneumoniae [8])	diameter of the inhibition zone (DIZ) (Enterococcus faecalis)	MBC (Staphylococcus aureus [9]) [µg/mL]	MBC [10] [µg/mL]
C[Si]1(C)OB(O)c2cc(F)c(C=O)c(F)c21	21 mm	> 400	> 400	11 mm	8	> 400	50 (≈ 207 µM)	> 400	inactive	25 (≈ 103 µM)	4	> 400	inactive	inactive	25 (≈ 103 µM)	> 400	inactive	inactive		
C[Si]1(C)OB(O)c2cc(F)c(F)cc21	34 mm	400 (≈ 1870 µM)	> 400	14 mm	16	> 400	200 (≈ 934 µM)	> 400	inactive	50 (≈ 234 µM)	32	400 (≈ 1870 µM)	17 mm	16 mm	100 (≈ 467 µM)	> 400	inactive	inactive		
C[Si]1(C)OB(O)c2ccc(C=O)c(F)c21	21 mm	> 400	> 400	inactive	16	> 400	200 (≈ 893 µM)	> 400	inactive	> 400	16	> 400	inactive	inactive	400 (≈ 1790 µM)	> 400	inactive	inactive	100 (≈ 446 µM)	100 (≈ 446 µM)
C[Si]1(C)OB(O)c2ccc(F)cc21	29 mm	> 400	> 400	12 mm	8	200 (≈ 1020 µM)	200 (≈ 1020 µM)	> 400	inactive	12.5 (≈ 63.8 µM)	16	> 400	11 mm	13 mm	25 (≈ 128 µM)	> 400	inactive	inactive	400 (≈ 2040 µM)	
C[Si]1(C)OB(O)c2cccc(F)c21	25 mm	200 (≈ 1020 µM)	> 400	11 mm	8	200 (≈ 1020 µM)	200 (≈ 1020 µM)	> 400	inactive	50 (≈ 255 µM)	32	200 (≈ 1020 µM)	18 mm	24 mm	100 (≈ 510 µM)	> 400	inactive	13 mm		
C[Si]1(C)OB(O)c2cccc(B(O)O)c21	11 mm	> 400	> 400	12 mm	16	400 (≈ 1800 µM)	400 (≈ 1800 µM)	> 400	inactive	50 (≈ 225 µM)	4	> 400	inactive	inactive	400 (≈ 1800 µM)	> 400	inactive	inactive		
C[Si]1(C)OB(O)c2cc(F)c(CO)c(F)c21	17 mm	> 400	> 400	inactive	16	400 (≈ 1640 µM)	> 400	> 400	inactive	400 (≈ 1640 µM)	4	> 400	inactive	inactive	400 (≈ 1640 µM)	> 400	inactive	inactive		
C[Si]1(C)OB(O)c2ccccc21	inactive	> 200	> 200	inactive	8	> 200	200 (≈ 1120 µM)	> 200	inactive	25 (≈ 140 µM)	4	> 200	inactive	inactive	25 (≈ 140 µM)	> 200	inactive	inactive		
